Published values pooled from the literature.
Each line is one published result; the experiments were not run side by side. pIC50: −log10 of the molar value. Converted amounts (≈) assume the structure as drawn.

| SMILES | target or system | assay | test system | conditions | quantity | result |
| --- | --- | --- | --- | --- | --- | --- |
| CO/N=C(\C(=O)N[C@@H]1C(=O)N2C(C(=O)O)=CCS[C@H]12)c1csc(N)n1 | Acinetobacter baumannii | microbial growth, broth dilution | ATCC19606 | – | MIC | 16 mg/L (≈ 41.7 µM) |
| Oc1cc(O)c2c(c1)O[C@H](c1cc(O)c(O)c(O)c1)[C@@H](O)C2 | Streptococcus gordonii | microbial killing, broth dilution | – | – | MBC | 100 mg/L (≈ 327 µM) |
| CC[C@H]1OC(=O)[C@H](C)[C@@H](O[C@H]2C[C@@](C)(OC)[C@@H](O)[C@H](C)O2)[C@H](C)[C@@H](O[C@@H]2O[C@H](C)C[C@H](N(C)C)[C@H]2O)[C@](C)(O)C[C@@H](C)CN(C)[C@H](C)[C@@H](O)[C@]1(C)O | Acinetobacter baumannii | microbial growth, broth dilution | ATCC19606 | – | MIC | 1 mg/L (≈ 1.34 µM) |
| CN(C)CCNC(=O)c1ccc(-c2nc3ccc4[nH]ncc4c3c3c2CCCC3)cc1 | G-361 | cell growth or viability | – | 72 h | GI50 | 3.5 µM |
| CCC(C(=O)N1C(=O)C(=Nc2ccc(Cl)cc2Br)c2ccccc21)c1ccccc1 (stereo not drawn) | B16 | cell growth or viability, MTT | – | 48 h | pIC50 | 4.57 |
| Cc1n[nH]c2ccc3nc(-c4ccc(C(=O)NCCN(C)C)cc4)c4c(c3c12)CCCCC4 | G-361 | cell growth or viability | – | 72 h | GI50 | > 10 µM |
| C[C@@H](O)[C@H]1C(=O)N2C(C(=O)O)=C(S[C@@H]3CN[C@H](C(=O)N(C)C)C3)[C@H](C)[C@H]12 | Acinetobacter baumannii | microbial growth, broth dilution | ATCCBAA1605 | – | MIC | 16 mg/L (≈ 41.7 µM) |
| O=C(O[C@@H]1O[C@@H]2COC(=O)c3cc(O)c(O)c(O)c3-c3c(cc(O)c(O)c3O)C(=O)O[C@H]([C@H]1O)[C@@H]2O)c1cc(O)c(O)c(O)c1 | Streptococcus gordonii | microbial growth, disc diffusion | – | 500 µg/disc | inhibition zone | 14 mm |
| CC(C)c1cccc(C(C)C)c1N=C1C(=O)N(Cc2cccc(Cl)c2)c2ccccc21 | B16 | cell growth or viability, MTT | – | 48 h | pIC50 | 4.39 |
| O=C1O[C@H]2[C@@H]3OC(=O)c4cc(O)c(O)c(O)c4-c4c(O)c(O)c5oc(=O)c6c(c(O)c(O)c7oc(=O)c4c5c76)-c4c(cc(O)c(O)c4O)C(=O)OC[C@H]3OC(O)[C@@H]2OC(=O)c2cc(O)c(O)c(O)c2-c2c1cc(O)c(O)c2O (mixture of isomers) | Streptococcus gordonii | microbial growth, disc diffusion | – | 500 µg/disc | inhibition zone | 14.2 mm |
| Cc1cccc(N=C2C(=O)Nc3ccccc32)c1 | B16 | cell growth or viability, MTT | – | 48 h | pIC50 | 4.29 |
| C[C@@H]1O[C@@H](OC[C@H]2O[C@@H](Oc3c(-c4ccc(O)c(O)c4)oc4cc(O)cc(O)c4c3=O)[C@H](O)[C@@H](O)[C@@H]2O)[C@H](O)[C@H](O)[C@H]1O | Streptococcus gordonii | microbial killing, broth dilution | – | – | MBC | 400 mg/L (≈ 655 µM) |
| FC(F)(F)c1ccc(-c2cc(CNc3cccc4cccnc34)on2)cc1 | Z-138 | cell growth or viability, MTS | – | 72 h | pIC50 | 4.07 |
| Cc1cccc(N=C2C(=O)N(Cc3ccccc3)c3ccccc32)c1 | B16 | cell growth or viability, MTT | – | 48 h | pIC50 | 5.97 |
| CC1(C)S[C@@H]2[C@H](NC(=O)[C@H](N)c3ccc(O)cc3)C(=O)N2[C@H]1C(=O)O | Acinetobacter baumannii | microbial growth, broth dilution | ATCC19606 | – | MIC | > 64 mg/L |
| CCCCCCC#Cc1cncc(-c2nnc(SCc3ccc(Cl)cc3)n2CCCN)c1 | Acinetobacter baumannii | microbial growth, broth dilution | ATCC17978 | – | MIC | 16 mg/L (≈ 34.2 µM) |
| CCc1ccc(N=C2C(=O)N(Cc3ccccc3)c3ccccc32)cc1 | B16 | cell growth or viability, MTT | – | 48 h | pIC50 | 6.30 |
| O=C1OC[C@H]2OC(O)[C@H](O)[C@@H](O)[C@@H]2OC(=O)c2cc(O)c(O)c(O)c2-c2c(O)c(O)c3oc(=O)c4c(c(O)c(O)c5oc(=O)c2c3c54)-c2c1cc(O)c(O)c2O (mixture of isomers) | Streptococcus gordonii | microbial growth, broth dilution | – | 24 h | MIC | 200 mg/L |
